Source: PMC11542726 (Methods in enzymology, 2024)
Entries after “also recorded” stand apart in the source; their conditions may differ.

Assays:
Crk SH2 [1] = experiment: FP competition assay: unlabeled peptides vs FAM-DVpYDVPP; type: binding, mouse Crk protein 1 – 118 identical to human CRK protein; conditions: 4 nM FAM-labeled phosphorylated peptide, 150 nM Crk SH2, unlabeled competitor peptides; data not shown
Outline: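 Polarization is read as mP values. For each unlabeled peptide, the concentration giving 50% displacement of the FAM probe is obtained by non-linear regression.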

Crk SH2 [2] = experiment: Differential scanning fluorimetry; type: binding, mouse Crk protein 1 – 118 identical to human CRK protein; conditions: 10 μM Crk SH2, 10X SYPRO Orange, peptides 0-300 μM, 50 mM HEPES, pH 7.5, 150 mM NaCl; 25 to 95°C at 0.2°C/s; Figure 6B
Outline: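 Before dye addition, Crk SH2 (10 μM final) is preincubated with peptides, dispensed from DMSO or buffer, for 30 min at room temperature. SYPRO Orange is then added and samples are melted. Tm is taken from the fluorescence curve or its first derivative as the half-unfolded point. ΔTm is the change in Tm on ligand binding. A DMSO series of 0–2% was also run.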

Crk SH2 [3] = experiment: Fluorescence polarization; type: mouse Crk protein 1 – 118 identical to human CRK protein; conditions: direct binding; various concentrations of FAM-conjugated peptides titrated into 4 nM Crk SH2, 20 mM HEPES pH 7.5, 0.025% Triton X-100; 384-well, 480-nm excitation, 535-nm emission; repeated at least three times; Figure 6A
Crk SH2 vs CrkL SH2 = experiment: Comparison of affinity of FAM-DVpYDVPP for Crk SH2 vs CrkL SH2; type: binding, mouse; conditions: comparison in words; assay and values not given

Substance	Competition of binding of Crk SH2 with FAM-DVpYDVPP (Crk SH2 [1])	Shift of thermal unfolding curve / Tm (Crk SH2 [2])	Increase in FP / polarization (mP) (Crk SH2 [3])	Relative affinity, Crk SH2 vs CrkL SH2 (Crk SH2 vs CrkL SH2)
DVpYDVPP-OH	effectively competed out	shift to the right; also recorded: unfolding curves shifted	–	–
FAM-DVpYDVPP	–	–	a significant increase in FP is measured	Crk SH2 showed a higher affinity
FAM-DVYDVPP	–	–	no significant increase in FP is observed; also recorded: No polarization is detected	–
DVYDVPP	much less significantly	no significant shift in Tm was observed; also recorded: no significant binding	–	–
DVFDVPP-OH	much less significantly	–	–	–
